Source: PubChem (Johns Hopkins Ion Channel Center)
KCNQ1 inh: inhibitors of human KCNQ1 channel, primary screen, cell-based, thallium flux, high-throughput. Potassium voltage-gated channel subfamily KQT member 1 (Homo sapiens), P51787. CHO-K1 KCNQ1, FluxOR thallium flux fluorescence; stronger effect = higher value. B-score at 10 µM. 1.3% of 310,000 active;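 active means compounds whose thallium flux B-score, printed positive for inhibition, exceeds three library SD while starting fluorescence stays within three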;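 further: channel opened by potassium depolarization with thallium stimulus after 20 min compound exposure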
KCNQ1 pot: potentiators or activators of KCNQ1 channel, primary screen, cell-based, thallium flux, high-throughput | CHO-K1 KCNQ1, thallium flux FluxOR fluorescence; stronger effect = higher value | 0.35% of 310,000 active | AID 2648, 2010 | B-score at 10 µM;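 active means fluorescence ratio B-score, a plate-corrected score, at least three library SD, with initial intensity B-score within 5 SD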
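Material: CHO-K1 cells stably expressing KCNQ1. Medium: assay buffer for compound exposure, DMSO matched across wells. Reagent: K+/Tl+ depolarizing stimulus. Compound dosing: single-concentration screen. Times: 37 °C overnight plating, 90-min dark dye load, 20-min compound pretreatment. Technique: FluxOR Tl+ flux fluorescence.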
hERG rescue: hERG rescue from dofetilide block, primary screen, cell-based, CHO-hERG, FluxOR thallium flux, dofetilide IC70. Voltage-gated inwardly rectifying potassium channel KCNH2 (Homo sapiens), Q12809. dofetilide IC70 present. activation (rescue from dofetilide block), less the hit threshold, % at 10 µM. 0.51% of 310,000 active. AID 1511, 2009;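 active means activation above the mean of controls blocked by dofetilide plus 5 SD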;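 further: thallium influx through hERG after potassium depolarization seen as dye fluorescence rise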
KCNK9 block: KCNK9 potassium channel inhibitors, primary screen, HEK293 cells, thallium flux; Potassium channel subfamily K member 9 (Homo sapiens), Q9NPC2; FluxOR thallium flux fluorescence; stronger effect = lower value; B-score at 10 µM; 1.2% of 310,000 active; AID 488922, 2010;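 active means ratio B-score over 3 SD below the library mean, with starting fluorescence within 5 SD of its mean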;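 further: negative B-score means less thallium flux so channel inhibition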
Kir21 block: inhibitors of mouse Kir2.1 inward-rectifier potassium channel; Inward rectifier potassium channel 2 (Mus musculus), P35561; HEK293-Kir2.1, FluxOR thallium flux fluorescence; stronger effect = lower value; B-score at 10 µM; 0.85% of 310,000 active;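 active means fluorescence ratio B-score at or below minus 3 SD of library scores, with starting-brightness B-score within 2 SD, cut at about -4.2 in these data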;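 further: channel flux triggered by added potassium and thallium sulfate stimulus; B-score of peak minus minimum fluorescence over baseline after thallium stimulus; more negative B-score means stronger Kir2.1 block with less thallium influx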
Target sequence (P35561 whole entry, looked up): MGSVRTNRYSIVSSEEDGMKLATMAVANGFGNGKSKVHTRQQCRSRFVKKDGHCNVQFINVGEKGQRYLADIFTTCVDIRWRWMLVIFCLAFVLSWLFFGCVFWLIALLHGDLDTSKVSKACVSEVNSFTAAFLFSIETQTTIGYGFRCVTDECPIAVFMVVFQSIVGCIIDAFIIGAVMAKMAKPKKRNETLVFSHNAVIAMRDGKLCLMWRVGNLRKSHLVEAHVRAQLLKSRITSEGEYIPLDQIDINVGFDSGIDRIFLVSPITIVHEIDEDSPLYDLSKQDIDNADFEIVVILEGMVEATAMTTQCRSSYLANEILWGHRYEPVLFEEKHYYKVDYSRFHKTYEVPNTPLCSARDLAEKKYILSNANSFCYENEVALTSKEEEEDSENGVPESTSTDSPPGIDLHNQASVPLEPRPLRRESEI
KCNK3 inh: human KCNK3 channel inhibitors, primary screen, CHO cells, FluxOR thallium flux, B-score | AID 602410, 2012 | 0.84% of 340,000 active | B-score at 10 µM | FluxOR fluorescence; stronger effect = lower value;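 active means B-score under library mean minus 4 SD, starting fluorescence ratio at most library mean plus 5 SD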;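 further: more negative B-score means stronger inhibition of thallium flux through KCNK3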
The depositor's hits bear a star; i = inactive; · = no result given. Most compounds without a hit are left out; they make up all but 3.7% or so of the library.

SMILES | KCNQ1 inh | KCNQ1 pot | hERG rescue | KCNK9 block | Kir21 block | KCNK3 inh
Cc1cc(C)n(-c2nnc(C)n2/N=C/c2ccc(O)cc2)n1 | i | i | -5 | i | 2.9 | i
CCOc1cccc(Oc2ccc(C(F)(F)F)cn2)c1 | i | i | -4 | -7.9* | -1.5 | i
CN(c1ccc(F)cc1)S(=O)(=O)c1ccc(Cl)c(C(=O)Nc2ccc3c(c2)CCC3)c1 | i | i | -11 | -6.9* | 0.9 | i
COc1ccc(-c2[nH]ncc2CNC(C)c2ccccc2Cl)cc1F (centres undefined) | i | i | -8 | i | -7.3* | i
O=C(COC(=O)c1ccccc1[N+](=O)[O-])c1ccc2c(c1)OCO2 | i | i | -14 | i | -0.1 | i
CC12CCC(C(=O)N(CSC(=S)N/N=C\c3ccccc3)C1=O)C2(C)C (centres undefined) | i | 15* | 1 | i | 0.07 | i
O=C(/C(=C/O)N=Nc1ccccc1)c1ccncc1 | i | i | -8 | -7.6* | -1.4 | i
CC(/C=C(\NC(=O)c1ccccc1)C(=O)N=Nc1c(O)[nH]c2ccc(C)cc12)=C\c1ccccc1 | 6* | i | -23 | i | 0.07 | i
O=C(/C(=C/c1ccccc1)n1cncn1)c1ccc(Cl)cc1Cl | i | i | -11 | i | -13* | i
CSc1cccc(NC(=S)NCCCN2CCN(c3ccc(F)cc3)CC2)c1 | i | i | -12 | i | -5.8* | i
CN(C)c1ccc(/C=N/N2CCN(Cc3ccccc3Cl)CC2)cc1 | i | i | -4 | i | 0.02 | i
O=C(NC(=S)Nc1ccc(N2CCCCC2)cc1)c1cccs1 | i | 9* | -4 | i | 2.5 | i
CC1(C)CC(NC(=O)c2cc(S(=O)(=O)N3CCOCC3)c(Cl)cc2Cl)CC(C)(C)N1 | i | i | -20 | i | 0.92 | i
N#Cc1c(-c2ccc(F)cc2)c(-c2ccc(F)cc2)nn(CCO)c1=O | · | · | · | · | · | i
CC(=O)NC1=C(NC2CCS(=O)(=O)C2)C(=O)c2ccccc2C1=O (centres undefined) | i | 12* | 3 | i | -1.5 | i
CN(C)c1ccc(C(c2ccc(N(C)C)cc2)c2ccc([N+](=O)[O-])cc2)cc1 | i | i | -8 | -7.8* | 0.07 | i
CCN(CC)CC(=O)Nc1sc(C)c(C)c1C(=O)c1ccc(C)cc1 | 6* | i | -18 | i | 0.01 | i
CC1CCN(CCCCOc2ccc(C(=O)c3ccccc3)cc2)CC1 | i | i | -5 | i | -5.5* | i
CCn1c(N2CCN(S(=O)(=O)c3ccc(F)cc3)CC2)nc2ccccc21 | i | i | -6 | i | -0.03 | i
OCCNc1nc(N2CCCCC2)nc2ccccc12 | i | i | -5 | i | 0.65 | i
Cc1cc(N/N=C/c2cccc(Cl)c2)nc(-n2nc(C)cc2C)n1 | i | i | -9 | -8* | -1.1 | i
COc1cc(/C=C2\C(=N)N3N=C(S(=O)(=O)CC(C)C)SC3=NC2=O)ccc1OC(=O)c1ccco1 | i | i | -15 | i | -6* | ·
O=C(NN1C(=O)/C(=C/c2ccc(O)cc2)SC1=S)c1cccc(O)c1 | 8* | i | -12 | -9.1* | -6.1 | i
COC(=O)[C@@H]1C[C@@]2(Br)c3ccccc3N(S(=O)(=O)c3ccccc3)[C@H]2N1C(=O)OC | i | i | -9 | i | -0.79 | i
CN(CC(=O)Nc1ccc(Cl)cc1)C(=O)C1CCCC1 | · | · | · | · | · | i
SMILES | KCNQ1 inh | KCNQ1 pot | hERG rescue | KCNK9 block | Kir21 block | KCNK3 inh
Cc1nnc(NC(=O)CCC(=O)NC2CCCCCCC2)s1 | i | i | -7 | i | -0.1 | i
CN(C)S(=O)(=O)c1ccc(C(=O)OCCn2cnc3c2c(=O)n(C)c(=O)n3C)cc1 | i | i | -4 | i | 0.71 | i
N#Cc1c(NC(=O)COC(=O)c2nccnc2N)sc2c1CCCC2 | i | i | -12 | i | -1.7 | i
O=C(c1sc2ccccc2c1Cl)N1CCN(c2ncccn2)CC1 | i | i | -8 | i | 1.6 | i
Cc1c(C(=O)Nc2ccc(S(=O)(=O)Nc3ncccn3)cc2)oc2ccc(F)cc12 | i | i | -1 | i | 0.75 | i
O=S(=O)(c1ccccc1)N1CCN(c2ncnc3scc(-c4ccccc4)c23)CC1 | i | i | -7 | i | -1.8 | i
O=C1c2ccccc2NC(c2ccc([N+](=O)[O-])cc2)N1O (centres undefined) | i | i | -6 | i | -0.06 | i
CCn1cc(SCC(=O)NCc2ccc3c(c2)OCO3)c2ccccc21 | i | i | -13 | i | -4.7* | i
O=C(Cn1cnc2c(nnn2Cc2ccccc2)c1=O)Nc1ccc2c(c1)OCCO2 | i | i | -11 | i | 0.48 | i
CC1CCN(C(=S)c2cn(Cc3ccccc3F)c3ccccc23)CC1 | i | i | -13 | -6.6* | 2.5 | i
S=C(N/N=C/c1cccc2ccccc12)Nc1cccc(Cl)c1 | i | 8* | 5.3* | i | -1.4 | i
CCN1CCc2c(sc(NC(=O)c3ccc4ccccc4c3)c2C(N)=O)C1 | i | i | -29 | -6.8* | -2.4 | i
O=[N+]([O-])c1cccc(/C=N/Nc2cc(Cl)nc(-c3ccccc3)n2)c1 | 12* | i | -9 | i | 0.28 | -10*
CCOc1nc2ccccc2cc1C=O | i | 11* | 7.1* | i | 0.85 | i
NC(CSC1(c2ccc(Cl)cc2)c2ccccc2-c2ccccc21)C(=O)O (centres undefined) | · | · | · | · | · | i
CCCn1c(SCC(=O)NCc2ccccc2)n[nH]c1=O | i | i | -6 | i | 0.24 | i
CSc1ccccc1NC(=O)Cc1ccccc1 | i | i | -13 | i | -0.43 | i
CCN(CC)C(=S)SSC(=S)N(CC)CC | i | i | -22 | i | -4.5* | i
O=C1CSC(c2ccc(Cl)cc2)N1C1CCCCC1 (centres undefined) | i | i | -11 | i | -6.1* | i
